ChEMBL document CHEMBL1124517, “Nucleosides of azathioprine and thiamiprine as antiarthritics” (J Med Chem, 1989)

Legend:
Rattus norvegicus [1] = species: Rattus norvegicus; experiment: Antiarthritic activity in rat determined by adjuvant arthritis assay in rat; assay type: functional
In short: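 Female Lewis rats, starting weight 190 ± 10 g, adjuvant-induced arthritis. Compound milled into rodent diet, dosed as mg/kg/day in diet from the day of adjuvant injection for 14 days. Arthritic score and weight change assessed on day 16. ED50 is the dose giving a 50% reduction in arthritic score relative to untreated animals.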

Rattus norvegicus [2] = species: Rattus norvegicus; experiment: Compound was tested for dose at which there was no significant weight loss in rat at day 16; assay type: functional
In short: (§1)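 Female Lewis rats (starting weight 190 ± 10 g) with adjuvant-induced arthritis. Compound was milled into rodent chow and given in the diet (mg/kg/day) from the day of adjuvant injection for 14 days. Weight change and deaths were scored on day 16. The highest nontoxic dose was the highest dose without significant weight loss. LD50 was the dietary dose killing 50% by day 16. Some values are approximate, from two dose levels.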

Rattus norvegicus [3] = species: Rattus norvegicus; experiment: Compound was tested for lethal dose at day 16 against rat; assay type: ADME, organism-based; details: in vivo; in short: as §1

Row | SMILES | ED50 (Rattus norvegicus [1]) | Highest nontoxic dose (Rattus norvegicus [2]) | LD50 (Rattus norvegicus [3])
1 | Cn1cnc([N+](=O)[O-])c1Sc1nc(N)nc2c1ncn2[C@H]1C[C@H](O)[C@@H](CO)O1 | 38 mg kg-1 (day in diet)-1 | 50 mg kg-1 (day in diet)-1 | 100 mg kg-1 (day in diet)-1
2 | Cn1cnc([N+](=O)[O-])c1Sc1ncnc2c1ncn2[C@@H]1O[C@H](CO)[C@@H](O)[C@H]1O | 68 mg kg-1 (day in diet)-1 | 180 mg kg-1 (day in diet)-1 | 200 mg kg-1 (day in diet)-1
3 | Cn1cnc([N+](=O)[O-])c1Sc1ncnc2c1ncn2[C@H]1C[C@H](O)[C@@H](CO)O1 | 64 mg kg-1 (day in diet)-1 | 100 mg kg-1 (day in diet)-1 | > 270 mg kg-1 (day in diet)-1
4 | Cn1cnc([N+](=O)[O-])c1Sc1nc(N)nc2c1ncn2[C@@H]1O[C@H](CO)[C@@H](O)[C@H]1O | 36 mg kg-1 (day in diet)-1 | 50 mg kg-1 (day in diet)-1 | 50 mg kg-1 (day in diet)-1
5 | Cn1cnc([N+](=O)[O-])c1Sc1ncnc2nc[nH]c12 [AZATHIOPRINE] | 21 mg kg-1 (day in diet)-1 | 48 mg kg-1 (day in diet)-1 | 150 mg kg-1 (day in diet)-1
6 | Sc1ncnc2nc[nH]c12 [MERCAPTOPURINE ANHYDROUS] | 20 mg kg-1 (day in diet)-1 | 20 mg kg-1 (day in diet)-1 | 25 mg kg-1 (day in diet)-1
7 | Cn1cnc([N+](=O)[O-])c1Sc1nc(N)nc2[nH]cnc12 [THIAMIPRINE] | 19 mg kg-1 (day in diet)-1 | 30 mg kg-1 (day in diet)-1 | 60 mg kg-1 (day in diet)-1
8 | Nc1nc2nc[nH]c2c(=S)[nH]1 [THIOGUANINE] | 10 mg kg-1 (day in diet)-1 | 10 mg kg-1 (day in diet)-1 | 20 mg kg-1 (day in diet)-1
